Tests used:
[1] = tested on: T47D; experiment: Antiproliferative activity against human T47D cells after 48 hrs by SRB assay; assay type: functional, cell-based
How it was run: (§1)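 Human breast tumor T47D and MDA-MB-231 cells (ATCC) were treated with compounds for 48 h, and proliferation/viability was measured. […] Cycloheximide and rotenone served as positive controls.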

[2] = tested on: MDA-MB-231; experiment: Antiproliferative activity against human MDA-MB-231 cells after 48 hrs by SRB assay; assay type: functional, cell-based; conditions: MDA-MB-231, 48 h; how it was run: as §1
[3] = Inhibition of hypoxia-induced HIF-1 activation in human T47D cells by luciferase reporter gene assay; assay type: cell-based
How it was run: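 T47D cells carrying the reporter were incubated under hypoxia (1% O2) for 16 h while exposed to a range of compound concentrations. […] Cycloheximide and rotenone served as positive controls.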

Row | SMILES | IC50 [1] | IC50 [2] | IC50 [3]
1 | C=C1CCCC(C)(C)C1(O)CC/C(C)=C/CC/C(C)=C/CCC1=CC(=O)OC1O (configuration not stated) | > 10 µM | > 10 µM | 
2 | CC(=O)CCCC(C)(C)C(=O)CC/C(C)=C/CC/C(C)=C/CCC1=CC(=O)OC1O (configuration not stated) | > 10 µM | > 10 µM | 
3 | CC1=C(CC/C(C)=C/CC/C(C)=C/CCC2=CC(=O)OC2O)C(C)(C)CCC1 (configuration not stated) [LUFFARIELLOLIDE] | 5.1 µM | 4.5 µM | 3.6 µM
4 | CC1=C(CC/C(C)=C/CC/C(C)=C/C[C@@H](O)C2=CC(=O)OC2)C(C)(C)C(=O)CC1 | > 10 µM | > 10 µM | 3.2 µM
5 | CC1=C(CC/C(C)=C/CC/C(C)=C/C[C@@H](O)C2=CC(=O)OC2)C(C)(C)CCC1 | > 10 µM | > 10 µM | 
6 | CC1=C(CCC(C)(O)/C=C/C/C(C)=C/CCC2=CC(=O)OC2O)C(C)(C)CCC1 (configuration not stated) | > 10 µM | > 10 µM | 
7 | CC(=O)O[C@H](C/C=C(\C)CC/C=C(\C)CCC1=C(C)CCC(=O)C1(C)C)C1=CC(=O)OC1 | > 10 µM | > 10 µM | 3.5 µM
8 | CC1=C(CC/C(C)=C/CC/C(C)=C/CCC2=CC(=O)OC2O)C(C)(C)CCC1O (configuration not stated) | > 10 µM | > 10 µM | 
9 | CC1=C(CC/C(C)=C/CC/C(C)=C/CCC2=CC(=O)OC2O)C(C)(C)CCC1=O (configuration not stated) [ACANTHOLIDE B] | > 10 µM | > 10 µM | 
10 | CC1=C(CC/C(C)=C/CC/C(C)=C/CCC2=CC(=O)OC2O)C(C)(C)C(=O)CC1 (configuration not stated) | > 10 µM | > 10 µM | 6.2 µM
11 | C=C(CCC1=C(C)CCCC1(C)C)C(O)CC/C(C)=C/CCC1=CC(=O)OC1O (configuration not stated) | > 10 µM | > 10 µM | 7.1 µM

— ChEMBL document CHEMBL2406910, “Structures and potential antitumor activity of sesterterpenes from the marine sponge Hyrtios communis” (J Nat Prod, 2013)
